Measured values collected from several papers.
Compare with care: the assays were run in different laboratories.
Medium: plasma

SMILES	species	route	dose	setting	quantity	result
N#C[C@@]12C[C@@H]1[C@@H](n1cnc3c(N[C@@H](C4CCC4)C4CC4)nc(I)nc31)[C@H](O)[C@@H]2O	male Wistar rat	oral	10 mg/kg	–	Tmax	120 min
Cc1cc([C@@H](C)Nc2ccccc2C(=O)O)c2nc(N3CCC(F)(F)CC3)c(C#N)c(=O)n2c1	male beagle dog	intravenous	2 mg/kg	–	clearance	64 mL/min/kg
CCN1CCN(Cc2ccc(NC(=O)c3ccc(C)c(NC(=O)c4cncc(-c5cccs5)c4)c3)cc2C(F)(F)F)CC1	mouse	intraperitoneal	20 mg/kg	single dose	CL/F	151 mL/min/kg
CCNCCCn1c2c(c3cc(OC)c(OC)cc3c1=O)C(=O)c1cc3c(nc1-2)OCO3	male CD-1 mouse	intravenous	1 mg/kg	–	clearance	107 mL/min/kg
N[C@@H](CC(=O)O)Cn1nnc(-c2ccc(Oc3ncc(Cl)cc3F)cc2)n1	male beagle dog	oral	0.5 mg/kg	–	Cmax	5.7 ng/mL
CC(=O)CC(=O)C1CC(C)C(=O)C1=O (stereo not drawn)	male Sprague-Dawley rat	oral	100 mg/kg	–	Tmax	4.8 min
O=C(C=Cc1ccccc1)Nc1cc(-c2ccnc(N3CCC(O)CC3)c2)ccn1	female Sprague-Dawley rat	intravenous	5 mg/kg	–	Tmax	4.98 min
Cc1cc2sc(N)nc2c2cccnc12	female BALB/c mouse	intraperitoneal	30 mg/kg	single dose	CL/F	11 mL/min/kg
CC1=NN(/C(=N/c2nnc(C)s2)Nc2ccc(C)c(C)c2)C(c2cc(F)c(F)c(F)c2)S1 (stereo not drawn)	male CD-1 mouse	intravenous	1 mg/kg	–	clearance	121 mL/min/kg
O=C1CC[C@H](N2Cc3cc(N4CCN(CC5CCN(c6ccc([C@@H]7c8ccc(O)cc8CC[C@@H]7c7ccccc7)cc6)CC5)CC4)ccc3C2=O)C(=O)N1	female Sprague-Dawley rat	oral	20 mg/kg	fed	Tmax	320 min
O=C1CCC(N2Cc3cc(NC(=O)c4cccc(F)c4)ccc3C2=O)C(=O)N1 (stereo not drawn)	female CD-1 mouse	intravenous	3 mg/kg	–	clearance	24 mL/min/kg
Cc1c(C(=O)O)ccc2c3n(nc12)[C@@H]1[C@H](C3)N(CC2CC2)[C@@]2(C(=O)Nc3cc(Cl)ccc32)[C@H]1c1cccc(Cl)c1F	male dog	oral	2 mg/kg	–	Cmax	3.5 µM
CC(=Nc1ccc(N=Cc2cnccn2)cc1)N(C)C	male Sprague-Dawley rat	oral	200 mg/kg	–	Tmax	4.98 min
COc1cc2c3c(n(CCCNCCO)c(=O)c2cc1OC)-c1nc2c(cc1C3=O)OCO2	male CD-1 mouse	intravenous	1 mg/kg	–	clearance	107 mL/min/kg
O=C1CCC(N2Cc3cc(Nc4noc5cc(F)ccc45)ccc3C2=O)C(=O)N1 (stereo not drawn)	female CD-1 mouse	intravenous	3 mg/kg	–	clearance	55 mL/min/kg
